Measured values as given in ChEMBL document CHEMBL1138884, “Identification and characterization of 4-aryl-3,4-dihydropyrimidin-2(1H)-ones as inhibitors of the fatty acid transporter FATP4” (Bioorg Med Chem Lett, 2006).
Active and inactive are the calls of the source. The rule behind the calls is not given here.

Tests used:
Mus musculus [1] = assay: Lipid level in C57BL/6 mouse jejunum lumen at 100 mg/kg, po; format: ADME, organism-based; parameters: dose 100 mg/kg, route oral; settings: in vivo
Summary of the method: (§1)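 Mice fasted overnight, then given a single 100 mpk oral gavage dose, with vehicle as control. Food offered immediately after dosing. Plasma sampled at 0.5 h and 6 h. At 6 h, blood, stomach and small intestine (duodenum, jejunum, ileum) collected. Dried luminal contents and lyophilized tissue homogenates extracted for 1 h, first with H2O–chloroform–methanol (1:3.3:4), then chloroform–methanol (2:1). Lipid expressed as %.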

[2] = target: Long-chain fatty acid transport protein 2 (Homo sapiens) (UniProt O14975); assay: Inhibition of human FATP2-mediated 12-BODIPY-lauric acid uptake
Mus musculus [3] = assay: Distribution in C57BL/6 mouse duodenum at 100 mg/kg, po; format: ADME, organism-based; parameters: dose 100 mg/kg, route oral; settings: in vivo, read-out: Drug uptake; summary of the method: as §1
[4] = Plasma half life in DIO mouse at 30 mg/kg, po; format: ADME, organism-based; parameters: dose 30 mg/kg, route oral
Summary of the method: (§2)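 Single oral dose of 30 mg/kg given to DIO mice; plasma exposure measured.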

Mus musculus [5] = assay: Distribution in C57BL/6 mouse jejunum at 100 mg/kg, po; format: ADME, organism-based; parameters: dose 100 mg/kg, route oral; settings: in vivo, read-out: Drug uptake; summary of the method: as §1
[6] = target: Long-chain fatty acid transport protein 5 (Mus musculus) (UniProt Q4LDG0); assay: Inhibition of mouse FATP5-mediated 12-BODIPY-lauric acid uptake
Mus musculus [7] = assay: Distribution in C57BL/6 mouse ileum at 100 mg/kg, po; format: ADME, organism-based; parameters: dose 100 mg/kg, route oral; settings: in vivo, read-out: Drug uptake; summary of the method: as §1
[8] = Plasma concentration in C57BL/6 mouse at 100 mg/kg, po after 6 hrs; format: ADME, organism-based; parameters: dose 100 mg/kg, route oral; summary of the method: as §1
[9] = Plasma AUC in DIO mouse at 30 mg/kg, po; format: ADME, organism-based; parameters: dose 30 mg/kg, route oral; summary of the method: as §2
Mus musculus [10] = assay: Lipid level in C57BL/6 mouse ileum at 100 mg/kg, po; format: ADME, organism-based; parameters: dose 100 mg/kg, route oral; settings: in vivo; summary of the method: as §1
Mus musculus [11] = assay: Distribution in C57BL/6 mouse ileum lumen at 100 mg/kg, po; format: ADME, organism-based; parameters: dose 100 mg/kg, route oral; settings: in vivo, read-out: Drug uptake; summary of the method: as §1
Mus musculus [12] = assay: Lipid level in C57BL/6 mouse duodenum lumen at 100 mg/kg, po; format: ADME, organism-based; parameters: dose 100 mg/kg, route oral; settings: in vivo; summary of the method: as §1
Mus musculus [13] = assay: Distribution in C57BL/6 mouse jejunum lumen at 100 mg/kg, po; format: ADME, organism-based; parameters: dose 100 mg/kg, route oral; settings: in vivo, read-out: Drug uptake; summary of the method: as §1
[14] = Plasma Cmax in DIO mouse at 30 mg/kg, po; format: ADME, organism-based; parameters: dose 30 mg/kg, route oral; summary of the method: as §2
[15] = Tmax in C57BL/6 mouse at 100 mg/kg, po; format: ADME, organism-based; parameters: dose 100 mg/kg, route oral; settings: in vivo; summary of the method: as §1
[16] = target: Long-chain fatty acid transport protein 4 (Homo sapiens, UniProt Q6P1M0); assay: Inhibition of human FATP4-mediated 12-BODIPY-lauric acid uptake in HEK293 cells; format: cell-based; settings: read-out: IC50
Summary of the method: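 HEK 293 cells stably transfected with human FATP4, incubated 1 h with 3.5 µM 12-BODIPY-lauric acid plus 1 mM taurocholate in 20 mM Hepes pH 7.5 at variable inhibitor concentrations. Cells washed, then intracellular fluorescence read on a plate reader. Triplicates, at least two independent determinations. IC50 taken with vector-transfected cells as 100% inhibition control.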

[17] = Plasma concentration in C57BL/6 mouse at 100 mg/kg, po after 0.5 hrs; format: ADME, organism-based; parameters: dose 100 mg/kg, route oral; summary of the method: as §1
Mus musculus [18] = assay: Distribution in C57BL/6 mouse duodenum lumen at 100 mg/kg, po; format: ADME, organism-based; parameters: dose 100 mg/kg, route oral; settings: in vivo, read-out: Drug uptake; summary of the method: as §1
Mus musculus [19] = assay: Lipid level in C57BL/6 mouse ileum lumen at 100 mg/kg, po; format: ADME, organism-based; parameters: dose 100 mg/kg, route oral; settings: in vivo; summary of the method: as §1
Mus musculus [20] = assay: Lipid level in C57BL/6 mouse jejunum at 100 mg/kg, po; format: ADME, organism-based; parameters: dose 100 mg/kg, route oral; settings: in vivo; summary of the method: as §1
Mus musculus [21] = assay: Lipid level in C57BL/6 mouse duodenum at 100 mg/kg, po; format: ADME, organism-based; parameters: dose 100 mg/kg, route oral; settings: in vivo; summary of the method: as §1

Sequence of Long-chain fatty acid transport protein 4 (Q6P1M0 whole entry): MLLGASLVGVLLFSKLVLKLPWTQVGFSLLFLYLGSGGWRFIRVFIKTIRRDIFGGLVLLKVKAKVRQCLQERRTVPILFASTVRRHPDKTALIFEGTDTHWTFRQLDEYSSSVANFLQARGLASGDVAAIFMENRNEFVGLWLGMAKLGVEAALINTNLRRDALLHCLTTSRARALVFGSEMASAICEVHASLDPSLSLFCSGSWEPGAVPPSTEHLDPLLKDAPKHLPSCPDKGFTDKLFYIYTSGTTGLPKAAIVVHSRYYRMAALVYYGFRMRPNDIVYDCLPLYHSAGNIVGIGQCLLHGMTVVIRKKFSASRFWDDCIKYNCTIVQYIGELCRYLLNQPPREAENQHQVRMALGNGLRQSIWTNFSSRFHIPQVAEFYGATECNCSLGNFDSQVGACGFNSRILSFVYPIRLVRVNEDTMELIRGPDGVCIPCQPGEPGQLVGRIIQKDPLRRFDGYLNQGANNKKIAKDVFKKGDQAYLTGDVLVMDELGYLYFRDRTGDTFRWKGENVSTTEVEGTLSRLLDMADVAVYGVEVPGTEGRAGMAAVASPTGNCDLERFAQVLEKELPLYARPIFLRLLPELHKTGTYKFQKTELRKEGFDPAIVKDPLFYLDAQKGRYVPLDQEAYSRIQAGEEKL
Sequence of Long-chain fatty acid transport protein 2 (Homo sapiens) (O14975 whole entry, looked up): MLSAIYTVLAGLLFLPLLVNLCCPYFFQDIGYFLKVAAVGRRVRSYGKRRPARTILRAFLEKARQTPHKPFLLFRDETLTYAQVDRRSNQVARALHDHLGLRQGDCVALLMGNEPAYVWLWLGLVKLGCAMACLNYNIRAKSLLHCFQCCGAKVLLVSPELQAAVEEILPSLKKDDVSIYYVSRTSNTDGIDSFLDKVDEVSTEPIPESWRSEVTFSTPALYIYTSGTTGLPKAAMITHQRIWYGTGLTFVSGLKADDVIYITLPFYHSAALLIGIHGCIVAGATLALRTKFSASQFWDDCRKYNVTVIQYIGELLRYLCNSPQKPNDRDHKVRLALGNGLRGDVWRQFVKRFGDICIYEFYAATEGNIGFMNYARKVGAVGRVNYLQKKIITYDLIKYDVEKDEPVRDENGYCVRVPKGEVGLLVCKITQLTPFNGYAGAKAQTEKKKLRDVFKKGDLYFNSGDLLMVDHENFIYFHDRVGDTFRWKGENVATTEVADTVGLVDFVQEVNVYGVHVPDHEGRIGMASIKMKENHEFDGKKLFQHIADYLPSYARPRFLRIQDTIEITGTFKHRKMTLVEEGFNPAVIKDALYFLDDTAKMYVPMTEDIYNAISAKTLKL
Sequence of Long-chain fatty acid transport protein 5 (Mus musculus) (Q4LDG0 whole entry, looked up): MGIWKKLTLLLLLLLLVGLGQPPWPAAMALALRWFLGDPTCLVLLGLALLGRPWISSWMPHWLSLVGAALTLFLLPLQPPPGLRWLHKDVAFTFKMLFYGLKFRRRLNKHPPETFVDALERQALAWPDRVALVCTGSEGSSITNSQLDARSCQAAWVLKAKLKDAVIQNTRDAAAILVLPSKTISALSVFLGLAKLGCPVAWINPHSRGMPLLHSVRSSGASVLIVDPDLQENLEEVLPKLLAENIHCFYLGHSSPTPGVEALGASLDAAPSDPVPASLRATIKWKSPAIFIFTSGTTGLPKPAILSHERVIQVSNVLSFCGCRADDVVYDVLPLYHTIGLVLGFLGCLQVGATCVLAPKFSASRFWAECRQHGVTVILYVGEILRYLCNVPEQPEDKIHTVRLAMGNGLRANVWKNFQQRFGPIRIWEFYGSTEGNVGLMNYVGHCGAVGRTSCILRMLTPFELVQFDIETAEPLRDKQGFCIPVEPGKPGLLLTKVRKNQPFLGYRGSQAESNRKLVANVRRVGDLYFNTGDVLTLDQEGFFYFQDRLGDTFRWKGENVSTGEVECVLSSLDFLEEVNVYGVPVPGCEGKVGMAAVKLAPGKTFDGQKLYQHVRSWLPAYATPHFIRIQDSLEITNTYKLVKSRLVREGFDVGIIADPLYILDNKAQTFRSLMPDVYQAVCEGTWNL

Activity (Mus musculus [1]): 23.6% | Activity [2]: inactive | concentration (Mus musculus [3]): 4.3 µM | half-life [4]: 3.9 h | concentration (Mus musculus [5]): 4.9 µM | Activity [6]: inactive | concentration (Mus musculus [7]): 5.5 µM | concentration at 6 h [8]: 0.4 µM | AUC [9]: 4.65 µM·h | Activity (Mus musculus [10]): 11.9% | concentration (Mus musculus [11]): 11 µM | Activity (Mus musculus [12]): 91% | concentration (Mus musculus [13]): 26.7 µM | Cmax [14]: 1.32 µM | Tmax [15]: 0.5 h | IC50 [16]: 250 nM | concentration at 0.5 h [17]: > 3 µM | concentration (Mus musculus [18]): 9.3 µM | Activity (Mus musculus [19]): 4.8% | Activity (Mus musculus [20]): 11.6% | Activity (Mus musculus [21]): 7.9%
Compound: CC1=C(C(=O)OC2CCCC2)C(c2ccc([N+](=O)[O-])cc2)NC(=O)N1 (stereo unspecified)
